# PG9 binder: binders of HIV-1 gp120 antibody PG9, primary screen, biochemical, TR-FRET | HIV-1 gp120 / PG9 antibody interaction | TR-FRET gp120-PG9 antibody binding | inhibition, % at 6.7 µM | hit rate 0.43% among 360,000 | AID 624416, 2012; in the data active means inhibition above about 8.5%
# NR1D1 modulator: modulators of Rev-erb alpha DNA binding, primary screen, biochemical, FITC-DNA, fluorescence polarization, uHTS; hit rate 0.79% among 370,000; Nuclear receptor subfamily 1 group D member 1 (Homo sapiens), P20393; activity, % at 10 µM; Rev-erbα–FITC-DNA binding, 90 min;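 active means activity above about 14%, limit read from the data; passing the limit was not always enough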;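 further: 0% = DMSO wells with 35 nM protein and 100% = DMSO wells with 750 nM protein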
# NR2E3 ag-1: inhibitors of NR2E3-RetCOR corepressor binding, primary screen, NR2E3 agonist project, biochemical, TR-FRET, GST-NR2E3, biotin-RetCOR. Photoreceptor-specific nuclear receptor (Homo sapiens), Q9Y5X4. 1536-well. inhibition of corepressor binding, % at 4.78 µM. hit rate 0.12% among 320,000;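 active means percent inhibition above the cutoff of mean plus 3 SD of all tested compounds, set per screening campaign, cut at about 20% in these data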;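 further: 0% = DMSO wells and 100% = biotin wells as full block of FRET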
# Target sequence (Q9Y5X4 whole entry, looked up): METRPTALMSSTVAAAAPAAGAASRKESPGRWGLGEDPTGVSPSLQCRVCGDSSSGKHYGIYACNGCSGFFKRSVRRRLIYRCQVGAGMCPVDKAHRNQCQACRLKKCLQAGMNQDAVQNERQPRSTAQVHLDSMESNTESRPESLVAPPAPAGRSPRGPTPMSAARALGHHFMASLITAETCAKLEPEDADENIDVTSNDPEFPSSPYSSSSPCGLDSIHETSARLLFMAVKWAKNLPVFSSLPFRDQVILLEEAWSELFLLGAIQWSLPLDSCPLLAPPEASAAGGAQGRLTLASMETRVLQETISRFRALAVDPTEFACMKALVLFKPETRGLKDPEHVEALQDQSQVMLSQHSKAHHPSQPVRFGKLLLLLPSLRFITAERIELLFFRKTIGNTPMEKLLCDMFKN
#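 system = GST-tagged NR2E3 plus biotinylated RetCOR corepressor | input = 1.35 nM GST-NR2E3 | also added = 7 nM biotin-RetCOR | schedule = 5 h incubation at 4 °C | measured by = TR-FRET with europium anti-GST and streptavidin-D2, 340 nm excitation | read-out = percent loss of FRET ratio relative to control wells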
# NR2E3 ag-2: NR2E3 agonists in two-hybrid cells, primary screen, cell-based, luminescence, CHO-S, Gal4-NCOR/VP16-NR2E3 | inhibition of corepressor binding, % at 3.98 µM | luciferase | hit rate 0.35% among 360,000 | AID 602229, 2012 | Photoreceptor-specific nuclear receptor (Homo sapiens), Q9Y5X4;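 active means inhibition above the mean of all tested compounds plus 3 SD, cut at about 70% in these data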;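 further: 0% = DMSO with NR2E3 transfected cells and 100% = cells lacking NR2E3 construct; higher means lower luciferase signal from less NR2E3 corepressor binding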
# MC4R antag cAMP: MC4R antagonists of cAMP signaling, primary screen, cell-based, TR-FRET, antagonist arm of biased-ligand search | Melanocortin receptor 4 (Homo sapiens), P32245 | MC4R-expressing cells, MTII-stimulated cAMP, LANCE TR-FRET | inhibition, % at 6.5 µM | hit rate 0.48% among 360,000;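 active means inhibition above its plate's cutoff, the mean of tested wells on that plate plus 3 SD, cut at about 29% in these data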;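 further: 0% = Melanotan II alone and 100% = Melanotan II plus saturating MCL0020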
#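 Material – human MC4R-expressing U2OS cells · Repeats – no replicates · Detection – TR-FRET with Eu-cAMP and labeled anti-cAMP, 671 nm · Times – compound 30 min, challenge 1 h, detection 1 h · Compound – single nominal compound dose of 6.5 µM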
# MC4R barr agon: MC4R agonists recruiting beta-arrestin, primary screen, cell-based, luminescence, agonist arm of biased-ligand search; hit rate 0.98% among 360,000; Melanocortin receptor 4 (Homo sapiens), P32245; U2OS MC4R beta-arrestin complementation; percent of melanotan II response, DMSO zero; activation, % at 8.9 µM; AID 540308, 2011;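 active means activation above a per-plate cutoff, the mean activation of sample wells on that plate plus 3 SD, cut at about 8% in these data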
# PG9 bind confirm: binders of anti-gp120 antibody PG9, confirmation, biochemical, TR-FRET | shares compounds with PG9 binder | TR-FRET PG9 antibody binding | inhibition, % at 6.7 µM | hit rate 90% among 1,500; in the data active means inhibition above about 9%
# PGV04 Ab binding: binders of control antibody PGV04, counter-screen for PG9 antibody binder project, biochemical, TR-FRET, distinct HIV envelope site; hit rate 95% among 1,500; shares compounds with PG9 binder; inhibition, % at 6.7 µM; TR-FRET PGV04 antibody-gp120 binding; in the data active means inhibition above about 9.5%
# Rev-erbA confirm: modulators of Rev-erb alpha DNA binding, confirmation, biochemical, FITC-DNA, fluorescence polarization, single point; 90 min; hit rate 61% among 3,000; shares compounds with NR1D1 modulator; activation, % at 25 µM;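 active means activation at or above a set limit, or at least 3 SD above the negative control mean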;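 further: 0% = 35 nM protein with DMSO and 100% = 750 nM protein high control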
# RORg DNA counter: modulation of RORgamma DNA binding, dose response, counter-screen for Rev-erb alpha modulator project, biochemical, fluorescence polarization, FITC-DNA. shares compounds with NR1D1 modulator. purified RORgamma protein-FITC-DNA binding. IC50, µM. hit rate 8% among 910. AID 1259320, 2017;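 active means Compounds whose fitted half-maximal concentration for disrupting protein-DNA binding is below 10 micromolar; the record names Rev-erb in its text, so the target is in doubt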
# The depositor's hits bear a star; i = inactive; . = not tested or not shown. Most compounds without a hit are left out; they make up all but 2.7% or so of the library.
SMILES,PG9 binder,NR1D1 modulator,NR2E3 ag-1,NR2E3 ag-2,MC4R antag cAMP,MC4R barr agon,PG9 bind confirm,PGV04 Ab binding,Rev-erbA confirm,others
COc1ccc2c(c1)oc(=O)c1c3ccccc3[nH]c21,13.2*,75.5*,.,-71.1,-3.9,0.1,8.9*,20.9*,62.0*,RORg DNA counter=>40
O=C1c2ccccc2C(=O)N1c1ccc(Br)c2cccnc12,1.4,1.6,2.3,-6.3,0.9,-2.6,.,.,.,
CC(C)CNS(=O)(=O)c1cc(C(=O)OCC(=O)N(C)C2CCS(=O)(=O)C2)c(Cl)cc1Cl (centres undefined),0.0,-5.0,-1.9,-14.4,4.6,-0.1,.,.,.,
Cc1ccc(-c2nc3ncccc3o2)cc1NC(=O)c1ccc2c(c1)OCO2,-0.1,3.4,.,8.2,9.8,1.4,.,.,.,
CCNC(=O)C1(C)CCN(C(=O)c2cccc3ccccc23)C1 (centres undefined),-3.0,0.8,.,-4.6,2.6,-1.4,.,.,.,
C=CCN1C(=O)/C(=C2/Sc3ccc(OC)cc3N2C)SC1=Nc1cccc(O)c1,10.5*,15.9*,-0.3,-26.2,20.8,4.3,41.0*,58.8*,6.8,
COc1cccc(CSc2nnc(CSc3nc4nc(C)cc(C)n4n3)s2)c1,0.4,4.7,1.8,-4.7,5.1,-1.0,.,.,.,
COC(=O)Nc1nc(-c2ccccc2)c(C(=O)c2ccc(Cl)cc2)s1,44.0*,29.8*,1.5,-14.4,-26.0,-1.9,44.3*,65.2*,30.8*,
O=C(Nc1ccon1)c1sc2cc(F)ccc2c1Cl,15.0*,34.0*,-14.2,-56.6,7.0,3.8,23.8*,45.8*,22.1*,
Brc1ccc2ncc(Br)cc2c1,12.2*,44.5*,4.9,-8.9,5.4,-0.8,16.1*,22.9*,32.9*,RORg DNA counter=>40
Cc1ccc2cc(C)c(SCC(=O)NCC3CCCO3)nc2c1 (centres undefined),0.2,-0.1,2.0,-2.8,11.4,1.5,.,.,.,
COc1ccc2cc(C#N)c(SCC(=O)Nc3nonc3C)nc2c1,24.7*,66.6*,1.4,-17.8,11.0,3.1,33.5*,62.0*,27.1*,
CC(C)Cc1nc2oc3c(NCCCN4CCOCC4)ncnc3c2c2c1CCC2,3.0,0.1,-2.2,17.8,13.8,1.1,.,.,.,
C=C[C@]1(C)C[C@@H](OC(=O)CSCCN(CC)CC)[C@]2(C)C(C)CC[C@]3(CCC(=O)[C@H]32)[C@@H](C)[C@@H]1O (some centres undefined),0.2,-6.0,2.2,-15.7,2.7,0.2,.,.,.,
COc1cc(C(=O)NCc2ccc(-c3nc4ccccc4s3)cc2)cc(OC)c1OC,10.2*,38.3*,-0.4,-114.8,9.6,-0.3,18.9*,29.0*,32.5*,RORg DNA counter=i
CCOC(=O)N[C@H](Cc1c[nH]c2ccccc12)C(=O)NC1CC1,-1.5,3.9,1.3,-9.8,1.1,-1.6,.,.,.,
CCN(CC)C(=O)CSc1nc(N)c(C#N)c(-c2cccs2)c1C#N,44.1*,32.8*,3.2,11.9,10.7,1.1,17.9*,29.7*,32.9*,RORg DNA counter=>40
O=C(CCCn1c(=O)c2cccn2c2cccnc21)NCc1cccc(Br)c1,22.6*,44.9*,-0.8,-0.1,-0.3,3.2,31.2*,41.0*,19.0*,

# Screening data deposited in PubChem by several laboratories.
